Reference: publication PMC4975651 (Molecular cell, 2016)

What was measured:
[1] = tested on: ZMYND8-PBP, F109D; test: ITC, ZMYND8-PBP F109D; type: binding, human; conditions: H3K4me0 (1-25aa), relative to ZMYND8-PBP
Procedure, shortened: (§1)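 ZMYND8 PHD/Bromo/PWWP region, with its point and deletion mutants, was cloned into a bacterial GST-fusion expression vector and expressed as recombinant protein. Binding to histone H3 peptides was measured by isothermal titration calorimetry, and KD was taken from the titration.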

[2] = tested on: ZMYND8-PBP, alanine mutation of D96; test: ITC, ZMYND8-PBP alanine mutant of D96; type: binding, human; conditions: H3K4me0 (1-25aa)
Procedure, shortened: as §1

[3] = biological target: T1, ZMYND8-PHD/Bromo (ZMYND8-PB) (Homo sapiens, UniProt Q9ULU4); test: Isothermal titration calorimetry; type: binding; conditions: ITC
T1 sequence (Q9ULU4 75-268 limits assumed): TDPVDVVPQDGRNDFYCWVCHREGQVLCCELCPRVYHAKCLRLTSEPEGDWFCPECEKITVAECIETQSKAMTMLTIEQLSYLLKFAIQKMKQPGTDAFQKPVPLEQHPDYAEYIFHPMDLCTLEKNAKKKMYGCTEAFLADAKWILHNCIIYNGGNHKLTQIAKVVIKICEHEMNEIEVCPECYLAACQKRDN
Procedure, shortened: as §1

[4] = biological target: T2, ZMYND8-PHD/Bromo/PWWP (ZMYND8-PBP) (Homo sapiens, UniProt Q9ULU4); test: Isothermal titration calorimetry; type: binding; conditions: ITC
T2 sequence (Q9ULU4 93-426 isoform Q9ULU4-10): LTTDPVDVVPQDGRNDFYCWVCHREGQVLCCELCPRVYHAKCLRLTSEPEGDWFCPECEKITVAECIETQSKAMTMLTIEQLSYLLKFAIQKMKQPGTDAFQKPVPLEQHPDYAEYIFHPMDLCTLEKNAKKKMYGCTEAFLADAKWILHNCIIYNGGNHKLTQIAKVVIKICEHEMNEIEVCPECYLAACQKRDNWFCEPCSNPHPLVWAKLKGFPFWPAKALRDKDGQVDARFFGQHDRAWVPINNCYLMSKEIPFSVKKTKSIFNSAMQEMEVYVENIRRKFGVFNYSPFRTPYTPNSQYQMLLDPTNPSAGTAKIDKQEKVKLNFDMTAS
Procedure, shortened: as §1

[5] = tested on: GST-tagged ZMYND8-PB (ZMYND8-PHD/Bromo); test: Peptide pull-down assay, GST-tagged ZMYND8-PB; type: binding, human; conditions: biotinylated peptides
Procedure, shortened: (§2)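 Biotinylated histone peptides were used to pull down GST-tagged ZMYND8 fragments expressed in bacteria from a GST-fusion vector. These fragments were PHD/Bromo, PHD/Bromo/PWWP, or deletion mutants of PHD/Bromo. The deletion mutants were tested against the H3 (1-21) peptide.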

[6] = tested on: N-terminal truncated version of ZMYND8-PBP (residue 103-426); test: ITC, N-terminal truncated ZMYND8-PBP; type: binding, human; conditions: H3K4me0 (1-25aa)
Procedure, shortened: as §1

[7] = tested on: ZMYND8-PBP, alanine mutation of E124; test: ITC, ZMYND8-PBP alanine mutant of E124; type: binding, human; conditions: H3K4me0 (1-25aa)
Procedure, shortened: as §1

[8] = tested on: ZMYND8-PBP, D108A; test: ITC, ZMYND8-PBP alanine mutant of D108; type: binding, human; conditions: H3K4me0 (1-25aa)
Procedure, shortened: as §1

[9] = tested on: ZMYND8-PHD; test: Peptide pull-down assay, ZMYND8-PHD alone; type: binding, human; conditions: H3 (1-21) peptide
Procedure, shortened: as §2

[10] = tested on: ZMYND8-PBP, alanine mutation of D99; test: ITC, ZMYND8-PBP alanine mutant of D99; type: binding, human; conditions: H3K4me0 (1-25aa)
Procedure, shortened: as §1

[11] = tested on: ZMYND8-PBP, alanine mutation of D104; test: ITC, ZMYND8-PBP alanine mutant of D104; type: binding, human; conditions: H3K4me0 (1-25aa)
Procedure, shortened: as §1

enhancement of PBP's binding activity by F109D [1]: ~ 11 fold
H3K4me0-binding activity of mutant [2]: significant losses
Kd [3]: ~15 µM
Kd [4]: ~7.2 µM
H3K4me0-binding activity of truncated ZMYND8-PBP [6]: significant losses
H3K4me0-binding activity of mutant [7]: significant losses
H3K4me0-binding activity of mutant [8]: significant losses
H3K4me0-binding activity of mutant [10]: significant losses
H3K4me0-binding activity of mutant [11]: significant losses
Substance: H3K4me0: unmethylated H3K4 (H3 [1-21aa]; referred to as "H3K4me0")
interaction with ZMYND8-PB (pull-down), 300 mM NaCl wash [5]: interacted
interaction with ZMYND8-PHD alone (pull-down) [9]: did not interact
